Screens: PubChem BioAssay, Broad Institute
The list is not random: actives were taken first. Their share in the collection is about 5.9%.
KDM4C inh: inhibitors of GASC-1 (KDM4C) histone demethylase, primary screen, biochemical, single concentration HTS | inhibition, % at 12.5 µM | Lysine-specific demethylase 4C (Homo sapiens), Q9H3R0 | 96,000 tested, 0.15% active | GST-KDM4C 2-372, H3K9me3 peptide, LANCE TR-FRET;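 active means mean replicate inhibition above about 25%, with at least 55% of replicates also reaching it, limit read from the data, passing the limit was not always enough; inconclusive means only one of those two conditions met; inactive means neither condition met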
Target sequence (Q9H3R0 2-372 limits assumed): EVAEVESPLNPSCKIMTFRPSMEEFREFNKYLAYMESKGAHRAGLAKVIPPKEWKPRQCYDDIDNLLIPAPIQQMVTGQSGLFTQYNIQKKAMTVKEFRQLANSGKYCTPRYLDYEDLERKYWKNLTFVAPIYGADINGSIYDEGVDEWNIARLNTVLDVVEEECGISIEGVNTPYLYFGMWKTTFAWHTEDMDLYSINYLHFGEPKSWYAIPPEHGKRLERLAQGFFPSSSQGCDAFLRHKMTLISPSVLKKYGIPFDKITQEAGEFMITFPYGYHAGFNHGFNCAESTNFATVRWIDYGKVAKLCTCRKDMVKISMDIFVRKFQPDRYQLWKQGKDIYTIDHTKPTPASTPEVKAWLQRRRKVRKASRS
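System – N-terminal GST-fused human GASC-1 (KDM4C) fragment, residues 2-372 · Input – enzyme final amount 10 nM · Technique – LANCE TR-FRET, Eu antibody, ULight-streptavidin, EDTA, ex 340 nm, em 618/671 nm · Medium – HEPES buffer, pH 7.5, plus ascorbate · Incubation – enzyme reaction 30 min, then detection 60 min, both room temperature · Reagent – H3K9me3 peptide with Fe(II)/2OG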
T cruzi growth-1: T. cruzi intracellular proliferation inhibitors, primary screen, cell-based, beta-gal Tulahuen parasites, NIH3T3 host, luminescence | inhibition, % at 8.34 µM | AID 624255, 2012 | T. cruzi beta-gal in NIH3T3, GalScreen luminescence, 90 h | 77,000 tested, 5.9% active;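 active means mean inhibition above about 93%, with at least 55% of replicates each passing it, limit read from the data, passing the limit was not always enough; inconclusive means only one of those two conditions holds; inactive means neither condition holds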
IDH1 R132H inh: inhibitors of IDH1 R132H reductase, primary screen, biochemical, plate reader, single point; inhibition, % at 10 µM; 70,000 tested, 0.18% active; AID 624101, 2012; diaphorase/resazurin fluorescence, 60 min; Isocitrate dehydrogenase [NADP] cytoplasmic (Homo sapiens), O75874; in the data active means inhibition above about 34%; inconclusive means no clear call, values can overlap the other calls; inactive means below about 11%;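 further: 0% = DMSO and 100% = no enzyme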
Pf Dd2 growth: P. falciparum Dd2 growth inhibitors, primary screen, SYBR Green fluorescence, single dose replicates; 72 h; active compounds read low; activity change, % at 10 µM; 94,000 tested, 2.3% active; in the data active means activity change below about -80%; inconclusive means no clear call, values can overlap the other calls
T cruzi growth-2: T. cruzi intracellular proliferation inhibitors, confirmation, cell-based, NIH3T3 host, beta-gal parasite, luminescence, cherry-pick; shares compounds with T cruzi growth-1; inhibition, % at 8.35 µM; T. cruzi beta-gal in NIH3T3, GalScreen luminescence, 90 h; 5,600 tested, 72% active; AID 651739, 2012;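 active means mean replicate inhibition above about 95% and at least 55% of replicates individually reaching it, limit read from the data; inconclusive means only one of the two criteria is met; inactive means neither criterion is met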
T cruzi growth-3: inhibitors of intracellular T. cruzi replication, confirmation, NIH3T3 host cells, beta-gal parasites, cherry-pick, set 2. shares compounds with T cruzi growth-1. T. cruzi beta-gal in NIH3T3, GalScreen luminescence, 90 h. inhibition, % at 2.09 µM. 5,600 tested, 21% active. AID 651740, 2012;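 active means mean inhibition above about 95%, with at least 55% of replicates also reaching it, limit read from the data; inconclusive means meets just one of the two conditions; inactive means meets neither condition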;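 further: plate controls were neutral control median for no effect and positive control median for full effect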
3T3 cytotox: cytotoxicity in mouse NIH/3T3 fibroblasts, confirmation, cytotoxicity control for T. cruzi proliferation inhibitor project, cell-based, cherry-pick, single point | shares compounds with T cruzi growth-1 | NIH/3T3 viability, CellTiter-Glo ATP luminescence, 90 h | cytotoxicity (signal decrease), % at 8.35 µM | 5,600 tested, 14% active;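 active means mean signal decrease across replicates above about 35% based on untreated-well scatter, with enough replicates individually passing, limit read from the data; inconclusive means no rule stated though some were filed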;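 further: 0% = median of neutral control wells and 100% = median of positive control wells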
NIH3T3 tox 2: NIH/3T3 fibroblast cytotoxicity, confirmation, cytotoxicity control, cell-based, cherry-pick, single point, set 2; shares compounds with T cruzi growth-1; NIH/3T3 viability, CellTiter-Glo ATP luminescence, 90 h; inhibition, % at 24.9 µM; 5,600 tested, 56% active;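 active means mean loss of cell viability signal at or above a set limit, and enough replicates individually reaching it; inconclusive means meets only the mean limit or only the replicate share; inactive means meets neither condition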;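 further: 0% = median of neutral control wells and 100% = median of positive control wells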
Numbers without * were called inactive; ! = not active in a repeat.

Screening N#C[C@H]1[C@H](c2ccc(-c3ccc(F)cc3)cc2)[C@@H](CO)N1c1nc(-c2ccccc2)cs1 returned KDM4C inh -4.2, T cruzi growth-1 92.2 and Pf Dd2 growth 5.5.
`C[C@H]1CN([C@@H](C)CO)C(=O)c2cc(/C=C/c3ccccc3)cnc2O[C@@H]1CN(C)Cc1ccc2c(c1)OCO2` gave KDM4C inh 0.0, T cruzi growth-1 118.0*, IDH1 R132H inh 0.3, Pf Dd2 growth -40.7, T cruzi growth-2 108.2*, T cruzi growth-3 72.5, 3T3 cytotox 14.2 and NIH3T3 tox 2 102.5*.
C[C@@H]1CN([C@H](C)CO)S(=O)(=O)c2ccc(C#CC(C)(C)O)cc2O[C@H]1CN(C)Cc1ccc(-c2ccccc2)cc1 was read as KDM4C inh 6.8, T cruzi growth-1 120.6*, IDH1 R132H inh -2.2, Pf Dd2 growth -84.0*, T cruzi growth-2 89.5, T cruzi growth-3 109.7*, 3T3 cytotox 118.2* and NIH3T3 tox 2 107.0*.
Screening CO[C@H]1CN(C)C(=O)c2cc(NS(=O)(=O)c3cn(C)cn3)ccc2OC[C@@H](C)N(CCC(F)(F)F)C[C@@H]1C returned KDM4C inh -3.0, T cruzi growth-1 13.5, IDH1 R132H inh -0.1 and Pf Dd2 growth -1.6.
For C[C@H](CO)N1C[C@H](C)[C@H](CN(C)C(=O)Cc2ccccc2)OCCCC[C@H](C)Oc2ccc(NS(=O)(=O)c3ccc(Cl)cc3)cc2C1=O the results were KDM4C inh 0.3, T cruzi growth-1 86.6 and Pf Dd2 growth -22.3.
Screening Cn1cnc(S(=O)(=O)N2CCCCN3[C@H](CO)[C@H](c4ccc(-c5ccccc5)cc4)[C@H]3C2)c1 returned KDM4C inh -0.5, T cruzi growth-1 inconclusive, Pf Dd2 growth 16.9, T cruzi growth-2 25.8, T cruzi growth-3 9.0, 3T3 cytotox 3.4 and NIH3T3 tox 2 30.0*.
For CCC(=O)N(C)C[C@@H]1Oc2cc(C#CC3CCCCC3)ccc2S(=O)(=O)N([C@H](C)CO)C[C@H]1C the results were KDM4C inh -4.1, T cruzi growth-1 81.6 and Pf Dd2 growth -37.2.
Screening COc1cccc(C#Cc2ccc([C@H]3[C@@H](CO)N(C(=O)C4CCOCC4)[C@H]3C#N)cc2)c1 returned KDM4C inh 1.4 and Pf Dd2 growth -34.3.
For C/C=C/c1ccc2c(c1)O[C@H](CN(C)C(=O)Nc1ccc(F)cc1)[C@H](C)CN([C@H](C)CO)S2(=O)=O the results were KDM4C inh -2.0, T cruzi growth-1 65.0, IDH1 R132H inh 0.2 and Pf Dd2 growth -12.1.
`CCCNC(=O)C[C@@H]1CC[C@@H]2[C@@H](COc3ccc(NC(=O)NC(C)C)cc3C(=O)N2C)O1` gave KDM4C inh 1.2, T cruzi growth-1 22.4 and Pf Dd2 growth 17.7.
CCCNC(=O)N(C)C[C@H]1Oc2cc(C#Cc3cccc(F)c3)ccc2S(=O)(=O)N([C@H](C)CO)C[C@@H]1C was read as KDM4C inh -0.9, T cruzi growth-1 113.7*, IDH1 R132H inh 0.4, Pf Dd2 growth -53.5, T cruzi growth-2 94.1, T cruzi growth-3 56.9, 3T3 cytotox 25.4 and NIH3T3 tox 2 59.9*.
`CN1C(=O)c2cc(NC(=O)c3cccc(C(F)(F)F)c3)ccc2OC[C@@H]2O[C@@H](CC(=O)NCCN3CCCC3)CC[C@H]21` gave KDM4C inh 3.5, T cruzi growth-1 2.3 and Pf Dd2 growth -15.0.
